Screening data: PubChem, several laboratories
This is a sample that favours compounds with a hit; in the whole collection about 1.9% have one here.
Hsp70 activator: Hsp70 transcriptional activation, primary screen; HeLa Hsp70 promoter luciferase reporter, luminescence; scaled: vehicle 0, proteasome-inhibitor control 100%; 0.04% of 200,000 active; activation, % at 10 µM; AID 1203;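 active = activation above the mean across all tested compounds plus 3 SD, cutoff set per campaign, cut at about 5.5% in these data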;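 note: 100% = MG132 at 30 µM as the positive control and 0% = DMSO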
ABHD5 PLIN5 PPI: blocks binding of human ABHD5 to perilipin-5; Q00G26+Q8WTS1; Split G. princeps luciferase complementation, luminescence, 4 h; inhibition, % at 4 µM; 0.78% of 360,000 active;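 active = inhibition above the mean inhibition across every tested compound plus 3 SD, cut at about 22% in these data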;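 note: 0% = DMSO only wells and the 100% control is not disclosed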
HIF activator: HIF pathway transcriptional activation; U2OS HRE-luciferase reporter, luminescence; normalized: DMSO 0%, desferrioxamine 100%; activation, % at 7.5 µM (by protocol); 0.32% of 300,000 active; AID 1910;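 active = mean activation of at least 10% of the iron chelator positive control signal, with at least half of replicates also reaching 10%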
TAG inh: reduces triacylglycerol accumulation in H9c2 cells. AID 651582. inhibition, % at 12.5 µM. 0.66% of 230,000 active. Nile Red lipid (TAG) fluorescence; cells loaded with 200 µM oleic acid;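 active = pattern-corrected inhibition of lipid staining of at least 50% with the nuclear-stain viability signal not falling by more than 50%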;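 note: 0% = DMSO wells and 100% = triacsin C control wells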
GAA850 FXN act: increases GAA850 frataxin promoter reporter activity; HEK293 lucGAA850 FXN promoter luciferase reporter, 24 h; percent of 10 µM SAHA response; 0.56% of 360,000 active; AID 540364; activation, % at 6 µM;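 active = activation above the average of all compounds screened plus 3 SD, cutoff fixed separately per campaign, cut at about 7.5% in these data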;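 note: 0% = DMSO wells and 100% = 10 µM SAHA wells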
Rad51 HR inh: blocks human Rad51 in homologous recombination; inhibition, % at 10 µM; hRad51 DNA strand exchange, fluorescence dequenching; AID 1385; 0.085% of 200,000 active; Q06609;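 active = inhibition above 40% at the single screening dose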;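 note: 0% = DMSO control wells and 100% = blanks with heterologous ssDNA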
Target sequence (Q06609 whole entry, looked up): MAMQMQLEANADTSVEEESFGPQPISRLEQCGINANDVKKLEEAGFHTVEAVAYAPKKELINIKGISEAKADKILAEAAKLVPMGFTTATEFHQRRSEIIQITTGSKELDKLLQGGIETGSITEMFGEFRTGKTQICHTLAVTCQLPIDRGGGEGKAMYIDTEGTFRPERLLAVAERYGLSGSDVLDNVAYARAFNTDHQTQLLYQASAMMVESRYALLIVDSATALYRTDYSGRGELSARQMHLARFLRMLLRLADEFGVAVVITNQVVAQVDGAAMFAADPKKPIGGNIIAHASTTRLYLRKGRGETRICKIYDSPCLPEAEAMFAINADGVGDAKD
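Test system: preformed human Rad51 ssDNA filaments. Compound dosing: single dose, 10 µM final compound. Incubation: filaments 15 min 37 °C, then compound 30 min. Technique: FRET fluorescence dequenching, excitation 485 nm, emission 520 nm. Read-out basis: percent inhibition from fluorescence, normalised to plate control and blank means. Benchmarks: plate controls and plate blanks.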
GAA30 counter: counter-screen for GAA850 frataxin promoter activators: GAA30 promoter activation; 66% of 1,900 active; HEK293 lucGAA30 FXN promoter luciferase, 24 h; DMSO = 0%, 5 µM ipriflavone = 100%; shares compounds with GAA850 FXN act; activation, % at 6 µM;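 active = mean activation above the mean of solvent-only control wells plus 3 SD, cut at about 22% in these data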;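 note: counterscreen of GAA850 promoter hits where activity marks nonselective or luminescence artifacts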
GAA850 confirm: confirmation of GAA850 frataxin (FXN) promoter activators; 86% of 1,900 active; activation, % at 6 µM; shares compounds with GAA850 FXN act; HEK293 lucGAA850 FXN promoter luciferase reporter, 24 h; 100% = activation by SAHA; AID 588351;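 active = mean activation above a set limit taken from the primary screen, cut at about 8% in these data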;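 note: 0% = DMSO wells and 100% = 10 µM SAHA wells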
An asterisk follows results filed as active; · = no result given.

SMILES	Hsp70 activator	ABHD5 PLIN5 PPI	HIF activator	TAG inh	GAA850 FXN act	Rad51 HR inh	GAA30 counter	GAA850 confirm
O=C(C1COc2ccccc2O1)N1CCc2ccccc21 (stereo unspecified)	0	-1	2	·	8.0*	-5	73*	32*
O=C(C1COc2ccccc2O1)N1CCCC1 (stereo unspecified)	0	1	0	·	-5	6	·	·
COc1ccc([C@@H]2[C@@H]3C(=O)N(C(C)(C)C)C(=O)[C@@H]3[C@]3(Cc4ccc(Cl)cc4)C(=O)N(c4ccc(OC)cc4)C(=O)N23)cc1	·	-13	1	·	0	·	·	·
CC(C)C[C@@]12C(=O)N(c3cccc(Br)c3)C(=O)N1[C@H](c1ccc(F)cc1)[C@@H]1C(=O)N(C3CCCCC3)C(=O)[C@@H]12	·	2	-1	39	11*	·	17	10.0*
COc1ccccc1CC1(C)C(=O)Nc2ccc(S(=O)(=O)NC3CCCCC3)cc21 (stereo unspecified)	·	-8	·	7	9.1*	·	1	3
O=C(Nc1ccc(Br)cn1)c1cccc(-c2cc3ccccc3oc2=O)c1	0	7	1	·	9.4*	6	118*	33*
O=C(Nc1ccc(Cl)c(Cl)c1)C1=Cc2ccccc2OC1	0	-8	2	-12	9.1*	0	86*	34*
COC(=O)[C@@]12C[C@@H](CC(=O)N3CCN(C(=O)C4CC4)CC3)C(=O)N(Cc3ccc4c(c3)OCO4)C1=CCC(C)(C)C2	·	-9	·	·	·	·	·	·
Cc1ccc(CN2CCCC(CO)(Cc3ccccc3C)C2)s1 (stereo unspecified)	0	-7	-1	-20	-1	·	·	·
O=C(NC12CC3CC(CC(C3)C1)C2)OCCNC1CCCCC1	·	1	-1	-1	15*	9	23*	10*
COCC(=O)Nc1ccc(OCc2ccccc2)cc1	0	-5	2	·	4	-3	·	·
CCOc1ccc2nc(SCC(=O)c3ccc(Cl)s3)sc2c1	0	4	2	-77	3	-2	·	·
COc1ccc2cc1Oc1ccc(cc1)CC1c3c(cc(OC)c4c3Oc3cc5c(cc3O4)CCNC5C2)CCN1C (stereo unspecified)	·	6	-1	·	-4	-2	·	·
Cc1cc(C(=O)N2CCCC(N3CCN(c4cccc(C(F)(F)F)c4)CC3)C2)no1 (stereo unspecified)	·	14	0	6	0	·	·	·
O=C(c1ccc(-c2cccc(Cl)c2Cl)o1)N1CCOCC1	0	3	3	3	8.8*	15	108*	39*
COc1ccc(Cl)cc1CC1(C)C(=O)Nc2ccc(S(=O)(=O)NC3CCCCC3)cc21 (stereo unspecified)	·	-9	·	33	16*	·	9	13*
C[C@@H]1CN([C@@H](C)CO)C(=O)c2c(c3ccccc3n2C)-c2ccccc2CO[C@H]1CN(C)C(=O)[C@H](C)c1ccccc1	·	-5	·	23	-8	·	·	·
COCc1c(C(=O)N(C)Cc2ccccc2N2CCCC2)oc2ccccc12	·	-4	·	-18	0	·	·	·
COC(=O)C[C@H]1CC[C@@H](NS(=O)(=O)c2ccccc2)[C@@H](CO)O1	·	2	·	·	·	·	·	·
COc1ccc(S(=O)(=O)NC2CCCC2)cc1Cl	·	-12	-1	-16	-3	·	·	·
CN1CCN(c2ccc(NC(=O)c3ccc([N+](=O)[O-])o3)cc2Cl)CC1	·	1	-4	·	2	·	·	·
Cc1ccc(C)c2c1CCC(=Cc1ccccc1[N+](=O)[O-])C2=O	·	-4	·	-1	1	·	·	·
CCN1C(=O)[C@H]2[C@@H](c3ccc(OC)cc3)N3C(=O)CN(CCOC)C(=O)[C@@]3(C)[C@H]2C1=O	·	1	0	·	-1	·	·	·
Cc1[nH]c2ccccc2c1C(=O)CSC(=S)N1CCOCC1	·	12	1	-12	5	5	·	·
Cc1nc(NC(=O)c2cccc(-c3cc4ccccc4oc3=O)c2)ccc1Br	0	-2	0	·	-1	-2	·	·
SMILES	Hsp70 activator	ABHD5 PLIN5 PPI	HIF activator	TAG inh	GAA850 FXN act	Rad51 HR inh	GAA30 counter	GAA850 confirm
CCOc1ccc(NC(=O)Cc2ccccc2)cc1	0	-2	7	·	8.4*	·	82*	31*
Fc1ccc(-c2csc3ncnc(Nc4ccc(N5CCOCC5)cc4)c23)cc1	0	0	0	·	12*	-7	5	11*
CC1(Cc2ccc(C(F)(F)F)nc2)C(=O)Nc2cc(-c3ccccc3Cl)ccc21 (stereo unspecified)	·	-1	·	-1	14*	·	12	14*
CCCS(=O)(=O)Nc1ccc(N2CCCCC2)c(S(=O)(=O)Nc2ccccc2OC)c1	·	-8	·	11	7.8*	·	19	9.1*
CC(=O)c1ccc(N=Nc2ccc(C)cc2)cc1	0	3	-1	23	0	-4	·	·
Cc1nc2nc(SCC(=O)NCCCN3CCCC(C)C3)nn2c(C)c1Cc1ccccc1Cl (stereo unspecified)	·	-3	0	·	1	·	·	·
CC(=O)Nc1ccc(/C=N/N2CCCCC2)cc1	0	-10	2	6	7.6*	-5	86*	29*
CCOC(=O)C1=C(C)NC2=C(C(=O)CCC2)C1c1cn(Cc2ccc(Cl)cc2Cl)nc1-c1ccccc1 (stereo unspecified)	0	-4	0	7	13*	·	22*	7.8*
Cc1csc(NC(=O)CSc2ccccc2F)n1	0	10	3	10	12*	-95	78*	25*
NC(=O)c1ccsc1NC(=O)CSc1ccccc1F	0	0	2	·	8.2*	1	89*	27*
O=C(Nc1ccc(N2CCOCC2)c(Cl)c1)c1ccc([N+](=O)[O-])o1	0	-3	2	84	11*	12	118*	56*
O=C(NCc1ccco1)c1cccc2c(-c3ccc(F)c(F)c3)coc12	·	-1	·	-38	2	·	·	·
Cc1cc(C)cc(N(CC(=O)NC(C)C)C(=O)CCC(=O)Nc2ccccn2)c1	·	5	1	·	0	·	·	·
C=C(C)C(=O)Oc1ccc(N=Nc2ccc(C)cc2)ccc1=O	·	3	·	17	11*	·	59*	40*
O=C1[C@H]2[C@@H](c3ccc(Cl)cc3)N3C(=O)N(c4cccc(Cl)c4)C(=O)[C@@]3(Cc3ccccc3)[C@H]2C(=O)N1C1CCCCC1	·	7	-1	20	8.2*	·	-10	0
COC(=O)c1c(-c2ccccc2)csc1NC1=NS(=O)(=O)c2ccccc21	0	1	3	·	8.9*	-1	125*	43*
CS(=O)(=O)c1ccc(S(=O)CC(=O)OCc2ccccc2)c([N+](=O)[O-])c1 (stereo unspecified)	0	40*	1	102	95*	-8	-91	-17
COc1ccccc1C(=O)N=c1sc2c(C)ccc(OC)c2n1C	·	4	4	-30	9.5*	·	82*	32*
COC(=O)c1ccc(CSC(=N)N)o1	0	-6	2	-2	8.5*	2	31*	13*
